This sample holds only a part of the variants without activity.
B1: tRNA (parent)
chain: GUUCCGUUGGCGUAAUGGUAACGCGUCUCCCUCCUAAGGAGAAGACUGCGGGUUCGAGUCCCGUACGGAACG

Variants of: B1
Test: yeast fitness relative to wild type (ratio to wild type); higher = fitter; tRNA-Arg(CCU), competitive growth, 37 C, YPD
Procedure, shortened: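 The tRNA-Arg(CCU) gene variants were made by chemical synthesis with a 3% per-site mutation rate at 69 sites and inserted at the native genomic locus of Saccharomyces cerevisiae. After pooling, the strains were competed in YPD at 37°C for 24 hours in six parallel replicates. Gene amplicons from the start population and each end population were read by 100-nucleotide paired-end sequencing, and Darwinian fitness relative to wild type was taken from genotype frequency changes. Genotypes needed ≥ 100 starting reads, and estimates < 0.5 were set to 0.5.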

Variant	yeast fitness
GUUCCGUUGGCGUAAUGGUAACGCGUCUCCCGCCUAAGGAGAAGAAUGCGGGUUCGAGUCCCGUAUGGAACG	0.538
GUUCCGUUGGCGUAAUGGUAACGCGUCUCCCCCCUAAGGAGAAGACUGCGGAUUCGACUCCCGUACGGAACG	≤ 0.5
GUUCCGUUGGCGUAAUGGUAACGCGUCUCCCCCCUAAGGAGAAGACUGCGGGUUCGAGUCCCCUACGGAACG	0.759
GUUCCGUUGGCGUAAUGGUAACGCGUCUCCCGCCUAAGGAGAAGGCUGCGGGUUCGAGUCCCGUACGGUACG	0.553
GUUCCGUUGGCGUAAUGGUAACGCGUCUCCCCCCUAAGGAGAAGACUGCGAGUUCGAGUCCCGUACGGAUCG	0.868
GUUCCGUUGGCGUAAUGGUAACGCGUCUCCCCCCUAAGGAGAAGACUGCGGGUUCGAAUCCCGUACGGAACG	0.798
GUUCCGUUGGCGUAAUGGUAACGCGUCUCCCGACUAAGGAGAAGACAGCGGGUUCGAGUCCUGUAGGGAACG	≤ 0.5
GUUCCGUUGGCGUAAUGGUAACGCGUCUCCCCCCUAAGGAGAAGACUGUGGGUUCGAGUCCCGUCCGGAACG	0.793
GUUCCGUUGGCGUAAUGGUAACGCGUCUCCCCCCUAAGGAGAAGACUGUGGGUUCGAGUCCCGUGCGGAACG	0.778
GUUCCGUUGGCGUAAUGGUAACGCGUCUCCCCCCUAAGGAGAAGACUGCGGGUCCGAGUCCCGUACGGAACG	0.687
GUUCCGUUGGCGUAAUGGUAACGCGUCUCCCGCCUAAGGAGAAGACUGCGGGUUCGUGUCCCGUACGGAACG	0.527
GUUCCGUUGGCGUAAUGGUAACGCGUCUCCCCCCUAAGGAGAAGACUCUGGGUUCGAGUCCCGUACGGAACG	0.635
GUUCCGUUGGCGUAAUGGUAACGCGUCUCCCGCCUAAGGUGAAGACUGCGGGUUCGAGUCCCGUACGGAACG	0.624
GUUCCGUUGGCGUAAUGGUAACGCGUCUCCCGCCUAAGGCGAAGACUGCGGGUUCGAGUCCCGUACGGAACG	0.692
GUUCCGUUGGCGUAAUGGUAACGCGUCUCCCGCCUAAGGAGAAGACUGGGGGUUCGAGUCCCGUACGGAACG	0.602
GUUCCGUUGGCGUAAUGGUAACGCGUCUCCCCCCUAAGGAGAAGACUGCGGGUUCGAGUCCCGUACCGAACG	0.9
GUUCCGUUGGCGUAAUGGUAACGCGUCUCCCGCCUAAGGAGGAGACUGCGGGUUCGAAUCUCGUACGGAGCG	≤ 0.5
GUUCCGUUGGCGUAAUGGUAACGCGUCUCCCCCCUAAGAAGAAGACUGCGGGUUCGAGUCCCGUACGGAACG	0.928
GUUCCGUUGGCGUAAUGGUAACGCGUCUCCCCCCUAAGUAGAAGACUGCGGGUUCGAGUCCCGUACGGAACG	0.911
GUUCCGUUGGCGUAAUGGUAACGCGUCUCCCGCCUAAGGAGAAGACUGCGGGUUCGAGUCUCGUAUGGGACG	≤ 0.5
GUUCCGUUGGCGUAAUGGUAACGCGUCUCCCGCCUAAGGAGAAGGCCGUGGGUUCGAGUCCCGUACGGAUCG	≤ 0.5
GUUCCGUUGGCGUAAUGGUAACGCGUCUCCCCCCUAAGGAGAAGAGUGCGGCUUCGAGUCCCGUACGCAACG	≤ 0.5
GUUCCGUUGGCGUAAUGGUAACGCGUCUCCCCCCUAAGGAGAAGAGUGCGGGUUCGAGCCCCCUACGCAACG	≤ 0.5
GUUCCGUUGGCGUAAUGGUAACGCGUCUCCCCCCUAAGGAGAAGACAGCGGGUUCGAGUCCCGUACGGAACG	0.9
GUUCCGUUGGCGUAAUGGUAACGCGUCUCCCCCCUAAGGAGAAGACUGCGGGUUCGAGUCCCGAACGGAACG	0.789

Variant	yeast fitness
GUUCCGUUGGCGUAAUGGUAACGCGUCUCCCGCCUAAGGAGGAGAUUGCGAGUUCGAGUCCCGUACGGAACG	≤ 0.5
GUUCCGUUGGCGUAAUGGUAACGCGUCUCCCCCCUAACGAGAAGACUGCGGCUUCGAGUCCCGUACGGAACG	≤ 0.5
GUUCCGUUGGCGUAAUGGUAACGCGUCUCCCGCCUAAGGAGAAGACUGCGGGUUCGAGUCCCGUACGGCACG	0.848
GUUCCGUUGGCGUAAUGGUAACGCGUCUCCCCCUUAAGGAGAACACUGCGGGUUCGAGUCCCGUACGGAACG	≤ 0.5
GUUCCGUUGGCGUAAUGGUAACGCGUCUCCCGGCUAAGGAGAAGACUGCGGGUUCGAGUCCCGUAUGGUACG	≤ 0.5
GUUCCGUUGGCGUAAUGGUAACGCGUCUCCCCCCUAAGGAGAAGACUGCGGGUUCGAGUCCCGUAAGGAACG	0.702
GUUCCGUUGGCGUAAUGGUAACGCGUCUCCCCCCUAAGGAGAAGACUGCGGGUUCCAGUCCCGUACGGAACG	0.676
GUUCCGUUGGCGUAAUGGUAACGCGUCUCCCGCUUAAGGAGAAGACUGCGGGUUCGGGUCCCGUACGGAACG	0.561
GUUCCGUUGGCGUAAUGGUAACGCGUCUCCCCCUUAAGGAGAAGUCUGCGGGUUCGAGUCCCGUACGGAACG	0.662
GUUCCGUUGGCGUAAUGGUAACGCGUCUCCCCCCUAACGAGAAGACUGCGGGUUCGAGUCCCGUACGCAACG	≤ 0.5
GUUCCGUUGGCGUAAUGGUAACGCGUCUCCCCCCUAAGGAGAAGACUCCGGGUUCGAGUCCCGUACGGAACG	0.862
GUUCCGUUGGCGUAAUGGUAACGCGUCUCCCCCCUAAGGAGAAGACUACGGGUUCGAGUCCCGUACGGAACG	0.76
GUUCCGUUGGCGUAAUGGUAACGCGUCUCCCCCCUAAGGAGAAGAAUGCGGGUUCGAGUCCCGUACGGAACG	0.88
GUUCCGUUGGCGUAAUGGUAACGCGUCUCCCCCCUAAGGAGAAGACUGCGGGUUUGAGUCCUGUACGGAACG	0.653
GUUCCGUUGGCGUAAUGGUAACGCGUCUCCCGCCUAAGGAGAAGACUGCGGGUUCGAGUCACGUACGGAACG	0.535
GUUCCGUUGGCGUAAUGGUAACGCGUCUCCCGCCUAAGGAGAAGACUGCGGGUUCGAGUCUCGUAUGGAACG	0.577
GUUCCGUUGGCGUAAUGGUAACGCGUCUCCCGCCUAAGGAGAAGACUGCGGGUUCGCGUCCUGUACGGAACG	0.555
GUUCCGUUGGCGUAAUGGUAACGCGUCUCCCCCCUAAGGAGAAGACUGUCGGUUCGAGUCCCGUACGGAACG	0.638
GUUCCGUUGGCGUAAUGGUAACGCGUCUCCCGCCUAAGGAGAAGACUGCGGGUUCGAGUCCCGUACGGAACG	0.664
GUUCCGUUGGCGUAAUGGUAACGCGUCUCCCCCCUAAGGAGAAGACUGAGGGUUCGAGUCCCGUACGGAACG	0.692
GUUCCGUUGGCGUAAUGGUAACGCGUCUCCCCCCUAAGGAGAAGACUGGGGGUUCGAGUCCCGUACGGAACG	1.02
GUUCCGUUGGCGUAAUGGUAACGCGUCUCCCCCCUAAGGAGAAGACUGCGGGUUAGAGUCCCGUACGGAACG	0.632
GUUCCGUUGGCGUAAUGGUAACGCGUCUCCCCCCUAAGGAGAAGACUGCGGGUUUGAGUCCCGUACGGAACG	0.651
GUUCCGUUGGCGUAAUGGUAACGCGUCUCCCGCCUAAGGAGAAGACUGCGGGUUCGAGUCCAGUACGGAACG	0.512
GUUCCGUUGGCGUAAUGGUAACGCGUCUCCCGCCUAAGGAGAAGACUGCGGGUUCGAGUCCUGUACGGAACG	0.625

Variant	yeast fitness
GUUCCGUUGGCGUAAUGGUAACGCGUCUCCCGUCUAGGGAGACGACUGCGGGUUCGAGUCCCGUACGGAACG	≤ 0.5
GUUCCGUUGGCGUAAUGGUAACGCGUCUCCCGCCUAAGGUGAAGACUGCGGGUUCGAGACCCGUACGGAACG	≤ 0.5
GUUCCGUUGGCGUAAUGGUAACGCGUCUCCCCCCUAAGGAGAAGACUGCGGGUUUGAGUCCCGUACGGCACG	0.63
GUUCCGUUGGCGUAAUGGUAACGCGUCUCCCCCCUAAGCAGAAGACUGCCGGUUCGAGUCCCGUACGGAACG	≤ 0.5
GUUCCGUUGGCGUAAUGGUAACGCGUCUCCCGGCUAAGGAGAAGACUGCGGGUUCGAGUCCCGUACGGAGCG	≤ 0.5
GUUCCGUUGGCGUAAUGGUAACGCGUCUCCCCCUUAAGGAGAAGACUGCGGGUUCGAGUCCCGUACGGAACG	0.788
GUUCCGUUGGCGUAAUGGUAACGCGUCUCCCCCUUAAGGAGAAGACUGCGGGAUCGAGUCCCGUAUGGAACG	≤ 0.5
GUUCCGUUGGCGUAAUGGUAACGCGUCUCCCCCCCAAGGAGAAGACUGGGGGUUCGAGUCCCGUACGGAACG	0.545
GUUCCGUUGGCGUAAUGGUAACGCGUCUCCCCCCUAAGGACAAGACCGCGGGUUCGAGUCCCGUACGGAACG	0.592
GUUCCGUUGGCGUAAUGGUAACGCGUCUCCCCCCUAAGGAGAAGACUACGGGUUCGAGUCCCGUACGGAUCG	0.783
GUUCCGUUGGCGUAAUGGUAACGCGUCUCCCCCCUAAGGAGAAGACUGCGGGUUCGAGUGCCGUACGGAACG	0.552
GUUCCGUUGGCGUAAUGGUAACGCGUCUCCCCCCUAAGGAGAAGACUGCGGGUUCGAAUCCUGUACGGCACG	0.716
GUUCCGUUGGCGUAAUGGUAACGCGUCUCCCGCCUAAGGAGCAGACUGCGGGUUCGAGUCCCGUACGGAACG	0.62
GUUCCGUUGGCGUAAUGGUAACGCGUCUCCCCCCCAAGGGGAAGACUGCGGGUUCGAGUCCCGUACGGAACG	≤ 0.5
GUUCCGUUGGCGUAAUGGUAACGCGUCUCCCGCCUAAGGAGAAGACUGCGGGUUCGAGUCUCGUACGGCACG	0.746
GUUCCGUUGGCGUAAUGGUAACGCGUCUCCCGCCUAAGGAGGAGACUGCGGGUUCGAGUCUCGUACGGAACG	≤ 0.5
GUUCCGUUGGCGUAAUGGUAACGCGUCUCCCCCCUAAGGAGAACACUGCGGGUUCGAGUCCCGUACGGAACG	0.842
GUUCCGUUGGCGUAAUGGUAACGCGUCUCCCCCCUAAGGACAAGACUGCGGGUUCGAGUCCCGUACGGAACG	0.931
GUUCCGUUGGCGUAAUGGUAACGCGUCUCCCGCCUAAGGAGAAGAUUGCGGGUUCGAGUCCCGUACGGUACG	0.602
GUUCCGUUGGCGUAAUGGUAACGCGUCUCCCCCCAAAGGAGAAGACCGCGGGUUCGAGUCCCGUACGGAACG	≤ 0.5
GUUCCGUUGGCGUAAUGGUAACGCGUCUCCCCCCUAAGGAGAAGACUGCGGCUUCGAGUCCCGUACGGAACG	0.602
GUUCCGUUGGCGUAAUGGUAACGCGUCUCCCGGCUAAGGAGAAGACUGCAGGGUCGAGUCCCGUACGGGCCG	≤ 0.5
GUUCCGUUGGCGUAAUGGUAACGCGUCUCCCGUCUCAGGAGAAGACUGCGGGUUCUAGUCCCGUAAGGAACG	≤ 0.5
GUUCCGUUGGCGUAAUGGUAACGCGUCUCCCCCCUAACGAGAAGACUGCAGGUUCGAGUCCCGUACGGAGCG	≤ 0.5
GUUCCGUUGGCGUAAUGGUAACGCGUCUCCCGCCUAAGGAGAAGACUGCGGGUUAGGGUCCCGUACGGAACG	≤ 0.5

Source: the RNAGym collection of RNA variant scans (doi:10.1126/science.aae0568)
